Common to all, as to format: binding
One assay concerns the target T1, p53-peptide/14-3-3γ (Homo sapiens, UniProt P61981).
T1 sequence (P61981 1-247): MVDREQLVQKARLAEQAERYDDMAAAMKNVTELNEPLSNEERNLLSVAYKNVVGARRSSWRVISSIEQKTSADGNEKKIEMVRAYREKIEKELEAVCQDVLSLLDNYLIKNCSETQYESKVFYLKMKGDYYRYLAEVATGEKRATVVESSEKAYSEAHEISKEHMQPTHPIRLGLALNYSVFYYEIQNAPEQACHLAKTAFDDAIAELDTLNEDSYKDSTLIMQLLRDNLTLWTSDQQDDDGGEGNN
In words: FA compound titration, selectivity: p53-peptide and 14-3-3γ. To be noted: 0.3 μM 14-3-3γ, 10 nM peptide.

For another assay, the target named is T2, ERα-peptide/14-3-3γ (Homo sapiens, UniProt P61981).
T2 sequence (P61981 1-247): T1 sequence (P61981 1-247)
In words: FA compound titration, selectivity: ERα-peptide and 14-3-3γ. To be noted: 0.1 μM 14-3-3γ, 10 nM peptide.

A further assay concerns the target T3, TAZ-peptide/14-3-3γ (Homo sapiens, UniProt P61981).
T3 sequence (P61981 1-247): T1 sequence (P61981 1-247)
The experiment in a line: FA compound titration, selectivity: TAZ-peptide and 14-3-3γ. To be noted: 0.1 μM 14-3-3γ, 10 nM peptide.

The target of assay [1] is T4, p65_45/14-3-3γ (Homo sapiens, UniProt P61981+Q04206). The experiment in a line: Fluorescence anisotropy. The note with it: fold-change of apparent KD in comparison to a DMSO control, 1 mM fragment.
The target of assay [2] is T4, p65_45/14-3-3γ. In words: Fluorescence anisotropy. To be noted: 50 μM 14-3-3γ, 100 nM p65_45. (In general: Fluorescence polarisation rises when a labelled molecule tumbles more slowly, as on binding a larger partner.)
A further assay concerns the target p65_45/14-3-3σΔC complex (Homo sapiens, UniProt P31947+Q04206, E49R). In words: X-ray crystal soaking of fragments into p65_45/14-3-3σΔC crystals. The note with it: soak 10 mM compound, 7 days; imine bond to Lys122 of 14-3-3. In outline: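 His-tag-free 14-3-3σΔC (12 mg/mL) was complexed overnight 1:2 with N-acetyl, C-amide p65 pSer45 peptide in 20 mM HEPES pH 7.5, 2 mM MgCl2, 2 mM β-mercaptoethanol. Crystals grew in hanging drops (95 mM HEPES pH 7.5, 27–28% PEG400, 190 mM CaCl2, 5% glycerol). Test compound from DMSO stock was added to final 10 mM (≤1% DMSO) for 7 days. Crystals were flash-frozen; binding was judged from 2Fo-Fc density.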

p65_45/14-3-3σΔC complex, sequence (P31947 1-231, other chains not shown): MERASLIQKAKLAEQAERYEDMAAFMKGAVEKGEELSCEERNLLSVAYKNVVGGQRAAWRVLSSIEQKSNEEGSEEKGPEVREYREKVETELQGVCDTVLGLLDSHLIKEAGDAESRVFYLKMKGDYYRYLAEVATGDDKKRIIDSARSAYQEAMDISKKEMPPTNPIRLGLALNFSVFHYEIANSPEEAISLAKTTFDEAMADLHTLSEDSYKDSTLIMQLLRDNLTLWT

Take `O=Cc1ccc(S(=O)(=O)N2CCNc3ccccc32)cc1` [24j]: the “ternary complex formation with p53” value on p53-peptide/14-3-3γ was “no ternary complex formation was detected”. The “ternary complex formation with ERα” value at ERα-peptide/14-3-3γ is “no ternary complex formation was detected”. For the same compound, the “ternary complex formation with TAZ” value on TAZ-peptide/14-3-3γ is given as “no ternary complex formation was detected”.

On to `O=Cc1ccc(S(=O)(=O)N2CCC(N3CCCC3)CC2)cc1` [23m], for which the “SF (stabilization factor)” value on p65_45/14-3-3γ [1] came out at 4.5 fold.

`O=Cc1ccc(-n2ccnc2Br)nc1` [16d]: the “ternary complex formation in FA compound titration (in words)” value (“ternary complex formation … (in words)” below) at p65_45/14-3-3γ [2] is “induced an increase in anisotropy”. In addition, at p65_45/14-3-3σΔC complex, the “binding of the fragment in X-ray crystal soaking experiments” value (“binding of the fragment” below) is reported as “detected in the electron density map”.

With `COC1CCCN(c2cc(C=O)ccc2[N+](=O)[O-])C1` (stereo not shown) [13e], at p65_45/14-3-3γ [2], the “ternary complex formation … (in words)” value was “did not elicit significant ternary complex formation”. Moreover, the “binding of the fragment” value at p65_45/14-3-3σΔC complex is on record as “significant electron density coverage”.

For `O=Cc1ccc([N+](=O)[O-])c(OC(=O)C2CCC2)c1` [10a], at p65_45/14-3-3σΔC complex, the “binding of the fragment” value is given as “bound to Lys122”.

Consider `O=Cc1ccc([N+](=O)[O-])c(N2CCCC(O)C2)c1` (stereo not shown) [13l], for which the “ternary complex formation … (in words)” value at p65_45/14-3-3γ [2] is on record as “did not elicit significant ternary complex formation”. The “binding of the fragment” value at p65_45/14-3-3σΔC complex was “significant electron density coverage”.

With `O=Cc1ccc([N+](=O)[O-])c(N2CCC(O)CC2)c1` [13f], at p65_45/14-3-3γ [2], the “ternary complex formation … (in words)” value was “did not elicit significant ternary complex formation”. Also, on p65_45/14-3-3σΔC complex, the “binding of the fragment” value was “significant electron density coverage”.
